Rows were chosen to be rich in hits. Some 2.7% of all compounds tested hit in one or more screens of this group.
p97 inhibitor: inhibitors of human p97 ATPase, primary screen, biochemical. AID 1481, 2009. recombinant p97 ATPase, Kinase-Glo ATP luminescence, 3 h. hit rate 0.42% among 220,000. inhibition, % at 8 µM. Transitional endoplasmic reticulum ATPase (Homo sapiens), P55072; in the data active = inhibition above about 15%;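 note: 0% = DMSO vehicle and 100% = wells lacking enzyme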
L929 necroptosis: inhibitors of zVAD-triggered necroptosis, primary screen, L929 cells. hit rate 0.38% among 220,000. L929 zVAD necroptosis rescue, ATP luminescence, 24 h; with zVAD 60 µM. viability rescue, % at 10 µM;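 active = activation, scaled between plate controls, above about 75%, limit read from the data; inactive = activation under that limit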;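 note: 0% = zVAD with DMSO and 100% = DMSO alone without zVAD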
PfM18AAP inh: PfM18AAP inhibitors, malaria aminopeptidase, primary screen, biochemical, QFRET, recombinant enzyme. M18 aspartyl aminopeptidase (Plasmodium falciparum 3D7). H-Glu-NHMec fluorogenic cleavage. inhibition, % at 7.35 µM. hit rate 1.2% among 290,000. AID 1822, 2009;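 active = inhibition above the campaign mean inhibition over all tested compounds plus 3 SD, cut at about 28% in these data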;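 note: 0% = plate median of test compound wells and 100% = 2 mM ZnCl2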
TNF necrop inh: inhibitors of TNF-alpha triggered necroptosis, primary screen, cell-based, Jurkat FADD-/-, single concentration | hit rate 0.068% among 220,000 | Jurkat FADD-/- TNF necroptosis rescue, ATP luminescence, 24 h; 0 = TNF only, 100 = no-TNF cells | activation (protection from cell death), % at 10 µM;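 active = activation, meaning protection from cell death, of at least 50% relative to plate controls; inactive = activation below 50%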;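 note: necroptosis triggered by 40 ng/mL TNF-alpha added together with compound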
RBBP9 inhibitor: human RBBP9 inhibitors, primary screen, biochemical, fluorescence polarization, FP-Rh probe, HTS; recombinant RBBP9; hit rate 0.2% among 220,000; AID 1515, 2009; Serine hydrolase RBBP9 (Homo sapiens), O75884; inhibition, % at 7.94 µM;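 active = inhibition above the campaign mean of all tested compounds plus 3 SD, cut at about 14% in these data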;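 note: plate controls were DMSO wells with RBBP9 for no effect and wells lacking RBBP9 protein for full effect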
Target sequence (O75884 whole entry, looked up): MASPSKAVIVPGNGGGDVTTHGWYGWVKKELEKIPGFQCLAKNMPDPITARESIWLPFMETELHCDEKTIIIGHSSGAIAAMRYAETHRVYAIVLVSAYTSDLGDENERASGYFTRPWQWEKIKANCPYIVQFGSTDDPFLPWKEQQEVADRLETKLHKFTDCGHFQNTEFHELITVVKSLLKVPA
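Controls: DMSO-treated enzyme wells and wells lacking RBBP9 | Material: RBBP9 protein | Technique: Fluorescence polarization | Replication: Single well per compound, no replicates | Buffer or medium: Tris-NaCl-Pluronic buffer, pH 8.0 | Timing: 30 min compound preincubation, 45 min probe labeling, 25 °C | Read-out basis: Percent inhibition from mP, scaled between DMSO and no-protein wells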
Wee1 stabilizer: Wee1 degradation inhibitors, primary screen, cell-based, HeLa, Wee1K328M-luciferase, luminescence. hit rate 1.2% among 220,000. Wee1-like protein kinase (Homo sapiens), P30291. reporter increase, % at 5 µM. HeLa Luc-Wee1K328M stability; 100% = proteasome inhibitor MG132 effect. AID 1321, 2008;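 active = activation above the mean of all tested compounds plus 3 SD, set per screening run, cut at about 8.8% in these data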;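 note: cells exposed to compound for 20 h before luminescence read; 0% = DMSO alone and 100% = MG132 at 30 µM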
The depositor's hits bear a star.

`COc1cccc(NC(=O)Nc2ccccc2Br)c1` gave p97 inhibitor 3, L929 necroptosis 6, PfM18AAP inh 0, TNF necrop inh 0, RBBP9 inhibitor 3 and Wee1 stabilizer -3.
`Fc1ccc(/C=N/Nc2ccccn2)cc1` gave p97 inhibitor -4, L929 necroptosis 73, PfM18AAP inh 4, TNF necrop inh 17, RBBP9 inhibitor -4 and Wee1 stabilizer 6.
For COc1cccc(CNC(=O)c2cc(COc3c(F)cccc3F)on2)c1 the results were p97 inhibitor -5, L929 necroptosis 1, PfM18AAP inh -3, TNF necrop inh 3, RBBP9 inhibitor -16 and Wee1 stabilizer 9.8*.
For O=c1oc(-c2cccnc2)nc2ccccc12 the results were p97 inhibitor 9, L929 necroptosis 0, PfM18AAP inh 8, TNF necrop inh -1, RBBP9 inhibitor -1 and Wee1 stabilizer 0.
Screening Cc1c(C(=O)NCCc2ccccc2)oc2ccc(S(=O)(=O)N3CCC4(CC3)OCCO4)cc12 returned p97 inhibitor 9, L929 necroptosis 0, PfM18AAP inh 4, TNF necrop inh 1, RBBP9 inhibitor -7 and Wee1 stabilizer 9.5*.
Screening Cn1c(SCCN2CCCC2)nnc1C1CCN(S(=O)(=O)c2cccc(F)c2)CC1 returned PfM18AAP inh -3.
Screening COc1cc(NC(=O)c2cc(Cl)nnc2Cl)cc(OC)c1OC returned p97 inhibitor -4, L929 necroptosis -1, PfM18AAP inh 8, TNF necrop inh 0, RBBP9 inhibitor -8 and Wee1 stabilizer 10*.
For CCc1n[nH]c(=S)n1/N=C/c1cc(Br)c(O)c(OC)c1 the results were p97 inhibitor 4, L929 necroptosis 1, PfM18AAP inh 23, TNF necrop inh 2, RBBP9 inhibitor -7 and Wee1 stabilizer -4.
c1ccc(-c2csc(Nc3ncccn3)n2)cc1 was read as p97 inhibitor 13, L929 necroptosis 6, PfM18AAP inh -1, TNF necrop inh 3, RBBP9 inhibitor -3 and Wee1 stabilizer 0.
Screening CCOc1ccc(N2C=Nc3ccc(OCC)cc3C2)cc1 returned PfM18AAP inh -3.
Screening O=C(c1ccc(C(F)(F)F)cc1)C1CCCN(C(=O)CN2CCCC2=O)C1 (centres undefined) returned p97 inhibitor 1, L929 necroptosis 0, PfM18AAP inh 5, TNF necrop inh -1, RBBP9 inhibitor -2 and Wee1 stabilizer 0.
Screening Cc1ccc(NC(=O)C2CCCN2C(=O)OC(C)(C)C)cc1C (centres undefined) returned p97 inhibitor 2, L929 necroptosis 0, PfM18AAP inh 1, TNF necrop inh 2, RBBP9 inhibitor 3 and Wee1 stabilizer 10*.
Cc1nn(Cc2ccccc2Cl)c(Cl)c1C(=O)NCCc1ccccc1 was read as p97 inhibitor -4, L929 necroptosis 0, PfM18AAP inh -6, TNF necrop inh 2, RBBP9 inhibitor 3 and Wee1 stabilizer 10*.
`NS(=O)(=O)c1ccc(N=Nc2c(=O)[nH]n3c(=O)c4c([nH]c23)CCCC4)cc1` gave p97 inhibitor 0, L929 necroptosis 2, PfM18AAP inh 48*, TNF necrop inh -1, RBBP9 inhibitor 1 and Wee1 stabilizer 4.
Screening CS(=O)(=O)N1CCC(Oc2ccccc2C(=O)NC(C2CC2)C2CC2)CC1 returned p97 inhibitor 4, L929 necroptosis 0, PfM18AAP inh -7, TNF necrop inh 0, RBBP9 inhibitor -6 and Wee1 stabilizer -2.
CC(=O)N(/C=C1\SC(=S)N(c2ccccc2)C1=O)c1ccccc1 was read as p97 inhibitor 4, L929 necroptosis 0, PfM18AAP inh 5, TNF necrop inh -4, RBBP9 inhibitor -26 and Wee1 stabilizer 10*.
`CC(C)c1ccc(N2C(=O)CC(NNC(=O)c3cccnc3)C2=O)cc1` (centres undefined) gave p97 inhibitor -6, L929 necroptosis 0, PfM18AAP inh 9, TNF necrop inh 1, RBBP9 inhibitor -5 and Wee1 stabilizer 0.

Screening results (PubChem BioAssay)
